Source: ChEMBL document CHEMBL2021854, “2-Aminopyrimidine based 4-aminoquinoline anti-plasmodial agents. Synthesis, biological activity, structure-activity relationship and mode of action studies” (Eur J Med Chem, 2012)

Legend:
[1] = system: Plasmodium falciparum; test: Resistant factor, ratio of IC50 for chloroquine-resistant Plasmodium falciparum K1 to IC50 for chloroquine-sensitive Plasmodium falciparum 3D7; assay type: functional
In short: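 Resistance factor computed as IC50 against K1 divided by IC50 against 3D7, both from the [3H]hypoxanthine incorporation assay.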

[2] = Cytotoxicity against african green monkey Vero cells assessed as minimum compound concentration required to causes microscopically detectable alteration of normal cell morphology; assay type: cell-based; settings: chlorocebus sabaeus
In short: (§1)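 Confluent, non-proliferating cell cultures were exposed to the compounds. The endpoint was the minimum concentration producing a microscopically detectable alteration of normal cell morphology.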

[3] = system: Human immunodeficiency virus 1; test: Antiviral activity against HIV1 infected in human CEM cells assessed as inhibition of virus-induced cytopathic effect after 4 days; assay type: functional, organism-based; settings: Human immunodeficiency virus 1, CCRF-CEM, 96 h
In short: (§2)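 CEM T-lymphocytes (~3 × 10^5 cells/ml) were infected with HIV-1 IIIB or HIV-2 ROD at ~100 CCID50, then immediately plated with a range of compound concentrations. Giant cell formation was scored microscopically after 4 days at 37 °C. Cytostatic activity was tested in parallel in uninfected CEM cells.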

[4] = Cytotoxicity against human HEL cells assessed as minimum compound concentration required to causes microscopically detectable alteration of normal cell morphology; assay type: cell-based; in short: as §1
[5] = system: Punta Toro virus; test: Antiviral activity against Punta Toro virus infected in african green monkey Vero cells assessed as inhibition of virus-induced cytopathogenicity after 4 days; assay type: functional, organism-based; settings: 96 h
In short: (§3)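 Confluent HEL, Vero or HeLa monolayers were inoculated with 100 CCID50 of virus in the presence of varying concentrations of compound. Cytopathicity was scored when it reached completion in untreated, virus-infected control cultures.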

[6] = system: Human alphaherpesvirus 3; test: Antiviral activity against […] expressing thymidine kinase infected in HEL cells assessed as reduction of virus plaque formation after 4 days; assay type: functional, cell-based; settings: Human alphaherpesvirus 3, strain Oka vaccine, 96 h
[7] = system: Influenza B virus; test: Antiviral activity against Influenza B virus infected in MDCK cells assessed as inhibition of virus-induced cytopathogenicity after 4 days by colorimetric formazan-based MTS assay; assay type: functional, organism-based; settings: 96 h
[8] = system: Respiratory syncytial virus; test: Antiviral activity against Respiratory syncytial virus infected in human HeLa cells assessed as inhibition of virus-induced cytopathogenicity after 4 days; assay type: functional, organism-based; settings: 96 h; in short: as §3
[9] = system: MDCK; test: Cytotoxicity against MDCK cells assessed as cell viability by colorimetric formazan-based MTS assay; design: species or system Canis lupus familiaris; settings: dog, mdck
In short: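 Cytotoxicity on MDCK cells; 50% cytotoxic concentration from cell viability measured by colorimetric formazan-based MTS assay.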

[10] = Inhibition of beta-hematin formation assessed as Ferriprotoporphyrin IX biomineralisation at 1 mg/ml after 24 hrs; assay type: functional
In short: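 Hemin chloride (0.5 mg/ml in DMSO) mixed with 0.5 M sodium acetate buffer pH 4.4 and drug or solvent control, incubated 37 °C for 24 h. Pellet washed with DMSO to remove unreacted hemin, dissolved in 0.1 N NaOH, absorbance read at 405 nm; percent inhibition relative to control. Highest concentration tested 1 mg/ml.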

[11] = Cytotoxicity against MDCK cells assessed as minimum compound concentration required to causes microscopically detectable alteration of normal cell morphology; assay type: cell-based, Canis lupus familiaris; settings: dog; in short: as §1
[12] = system: Human alphaherpesvirus 2; test: Antiviral activity against HSV2 G infected in HEL cells assessed as inhibition of virus-induced cytopathogenicity after 4 days; assay type: functional, organism-based; settings: Human alphaherpesvirus 2, strain G, 96 h; in short: as §3
[13] = system: Feline infectious peritonitis virus; test: Antiviral activity against FIPV infected in cat CRFK cells assessed as inhibition of virus-induced cytopathic effect after 4 days by colorimetric formazan-based MTS assay; assay type: functional, cell-based; settings: Alphacoronavirus 1, CRFK, 96 h
[14] = system: Human alphaherpesvirus 1; test: Antiviral activity against HSV1 KOS infected in HEL cells assessed as inhibition of virus-induced cytopathogenicity after 4 days; assay type: functional, organism-based; settings: Human alphaherpesvirus 1, KOS, 96 h
In short: (§4)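 Confluent HEL or HeLa monolayers infected with 100 CCID50 of virus in the presence of varying compound concentrations.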

[15] = system: Influenza B virus; test: Antiviral activity against Influenza B virus infected in MDCK cells assessed as reduction visual scoring of virus-induced cytopathogenicity after 4 days; assay type: functional, organism-based; settings: 96 h
In short: (§5)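 MDCK monolayers infected with 100 CCID50 of influenza A (H1N1 or H3N2) or influenza B, with varying compound concentrations. Cytopathicity read when untreated infected controls reached complete CPE.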

[16] = system: Human alphaherpesvirus 1; test: Antiviral activity against thymidine kinase-deficient acyclovir-resistant HSV1 KOS infected in HEL cells assessed as inhibition of virus-induced cytopathogenicity after 4 days; assay type: functional, organism-based; settings: Human alphaherpesvirus 1, KOS, 96 h; in short: as §4
[17] = system: Mammalian orthoreovirus 1; test: Antiviral activity against Reovirus-1 infected in african green monkey Vero cells assessed as inhibition of virus-induced cytopathogenicity after 4 days; assay type: functional, organism-based; settings: Mammalian orthoreovirus 1, Vero, 96 h; in short: as §3
[18] = system: Influenza A virus; test: Antiviral activity against Influenza A virus H3N2 infected in MDCK cells assessed as reduction visual scoring of virus-induced cytopathogenicity after 4 days; assay type: functional, organism-based; settings: 96 h; in short: as §5
[19] = system: Influenza A virus; test: Antiviral activity against Influenza A virus H1N1 infected in MDCK cells assessed as inhibition of virus-induced cytopathogenicity after 4 days by colorimetric formazan-based MTS assay; assay type: functional, organism-based; settings: 96 h
[20] = system: Human betaherpesvirus 5; test: Antiviral activity against Cytomegalovirus AD-169 infected in HEL cells assessed as inhibition of virus plaque formation after 4 days; assay type: functional, organism-based; settings: Human betaherpesvirus 5, AD169, HEL, 96 h
[21] = system: Human alphaherpesvirus 3; test: Antiviral activity against thymidine kinase-deficient […] infected in HEL cells assessed as reduction of virus plaque formation after 4 days; assay type: functional, organism-based; settings: Human alphaherpesvirus 3, 07-1, HEL, 96 h
[22] = system: HeLa; test: Cytotoxicity against human HeLa cells assessed as cell viability by colorimetric formazan-based MTS assay
[23] = system: Human immunodeficiency virus 2; test: Antiviral activity against HIV2 infected in human CEM cells assessed as inhibition of virus-induced cytopathic effect after 4 days; assay type: functional, organism-based; settings: Human immunodeficiency virus 2, CCRF-CEM, 96 h; in short: as §2
[24] = system: Plasmodium falciparum; test: Antiplasmodial activity chloroquine-sensitive Plasmodium falciparum 3D7 infected in human A+ erythrocytes assessed as inhibition of [3H]-hypoxanthine incorporation after 24 hrs by scintillation counting; assay type: functional, organism-based
[25] = system: Plasmodium falciparum; test: Antiplasmodial activity chloroquine-resistant Plasmodium falciparum K1 infected in human A+ erythrocytes assessed as inhibition of [3H]-hypoxanthine incorporation after 24 hrs by scintillation counting; assay type: functional, organism-based
[26] = system: Human respirovirus 3; test: Antiviral activity against Parainfluenza-3 virus infected in african green monkey Vero cells assessed as inhibition of virus-induced cytopathogenicity after 4 days; assay type: functional, organism-based; settings: Human respirovirus 3, Vero, 96 h; in short: as §3
[27] = system: Sindbis virus; test: Antiviral activity against Sindbis virus infected in african green monkey Vero cells assessed as inhibition of virus-induced cytopathogenicity after 4 days; assay type: functional, organism-based; settings: 96 h; in short: as §3
[28] = Cytotoxicity against human HeLa cells assessed as minimum compound concentration required to causes microscopically detectable alteration of normal cell morphology; assay type: cell-based; in short: as §1
[29] = Cytotoxicity against cat CRFK cells assessed as cell viability by colorimetric formazan-based MTS assay; design: species or system Felis catus; settings: crfk
[30] = system: Human betaherpesvirus 5; test: Antiviral activity against Human cytomegalovirus Davis infected in HEL cells assessed as inhibition of virus plaque formation after 4 days; assay type: functional, organism-based; settings: Human betaherpesvirus 5, Davis, 96 h
[31] = system: Coxsackievirus B4; test: Antiviral activity against Coxsackie virus B4 infected in human HeLa cells assessed as inhibition of virus-induced cytopathogenicity after 4 days; assay type: functional, organism-based; settings: Enterovirus B, 96 h; in short: as §3
[32] = system: Vesicular stomatitis virus; test: Antiviral activity against Vesicular stomatitis virus infected in HeLa cells assessed as inhibition of virus-induced cytopathogenicity after 4 days; assay type: functional, organism-based; settings: 96 h; in short: as §4
[33] = Selectivity index, ratio of CC50 for MDCK cells to IC50 for chloroquine-resistant Plasmodium falciparum K1; assay type: functional
In short: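 Selectivity index computed as MTS-based CC50 on MDCK cells divided by IC50 against P. falciparum K1.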

[34] = system: Coxsackievirus B4; test: Antiviral activity against Coxsackie virus B4 infected in african green monkey Vero cells assessed as inhibition of virus-induced cytopathogenicity after 4 days; assay type: functional, organism-based; settings: Enterovirus B, 96 h; in short: as §3
[35] = system: Influenza A virus; test: Antiviral activity against Influenza A virus H1N1 infected in MDCK cells assessed as reduction visual scoring of virus-induced cytopathogenicity after 4 days; assay type: functional, organism-based; settings: 96 h; in short: as §5
[36] = system: Vesicular stomatitis virus; test: Antiviral activity against Vesicular stomatitis virus infected in HEL cells assessed as inhibition of virus-induced cytopathogenicity after 4 days; assay type: functional, organism-based; settings: 96 h; in short: as §4
[37] = system: Felid alphaherpesvirus 1; test: Antiviral activity against Feline herpesvirus infected in cat CRFK cells assessed as inhibition of virus-induced cytopathic effect after 4 days by colorimetric formazan-based MTS assay; assay type: functional, organism-based; settings: Felid alphaherpesvirus 1, CRFK, 96 h
[38] = system: Influenza A virus; test: Antiviral activity against Influenza A virus H3N2 infected in MDCK cells assessed as inhibition of virus-induced cytopathogenicity after 4 days by colorimetric formazan-based MTS assay; assay type: functional, organism-based; settings: 96 h

SMILES	Ratio IC50 [1]	MCC [2] [µM]	EC50 [3] [µM]	MCC [4] [µM]	EC50 [5] [µM]	EC50 [6] [µM]	EC50 [7] [µM]	EC50 [8] [µM]	CC50 [9] [µM]	inhibition [10] [%]	MCC [11] [nM]	EC50 [12] [µM]	EC50 [13] [µM]	EC50 [14] [µM]	EC50 [15] [µM]	EC50 [16] [µM]	EC50 [17] [µM]	EC50 [18] [µM]	EC50 [19] [µM]	EC50 [20] [µM]	other results
CCOC(=O)c1c(C)nc(NCCNc2ccnc3cc(Cl)ccc23)nc1-c1ccccc1	6.43	20	> 2	20	> 4	> 4	> 0.16	> 4	1.4	96	800	> 4	> 4	> 4	> 0.16	> 4	> 4	> 0.16	> 0.16	> 4	EC50 [21]: > 20 µM; CC50 [22]: 7.9 µM; EC50 [23]: > 2 µM; IC50 [24]: 0.0217 µM; IC50 [25]: 0.139 µM; EC50 [26]: > 4 µM; EC50 [27]: > 4 µM; MCC [28]: 20 µM; CC50 [29]: 7.3 µM; EC50 [30]: > 4 µM; EC50 [31]: > 4 µM; EC50 [32]: > 4 µM; Ratio CC50/IC50 [33]: 10.04; EC50 [34]: > 4 µM; EC50 [35]: > 0.16 µM; EC50 [36]: > 4 µM; EC50 [37]: > 4 µM; EC50 [38]: > 0.16 µM
CCOC(=O)c1c(C)nc(NCCCCNc2ccnc3cc(Cl)ccc23)nc1C	39.422	100	> 2	> 20	> 20	9.26	> 0.8	> 20	0.8	100	4000	> 20	> 4	> 100	> 0.8	> 100	> 20	> 0.8	> 0.8	> 4	EC50 [21]: > 20 µM; CC50 [22]: 6.07 µM; EC50 [23]: > 2 µM; IC50 [24]: 0.0421 µM; IC50 [25]: 1.66 µM; EC50 [26]: > 20 µM; EC50 [27]: > 20 µM; MCC [28]: ≥ 20 µM; CC50 [29]: 14.5 µM; EC50 [30]: 5.23 µM; EC50 [31]: > 20 µM; EC50 [32]: > 20 µM; Ratio CC50/IC50 [33]: 0.48; EC50 [34]: > 20 µM; EC50 [35]: > 0.8 µM; EC50 [36]: > 100 µM; EC50 [37]: > 4 µM; EC50 [38]: > 0.8 µM
